{"source": "ChEMBL document CHEMBL4819122", "about": "“Novel 4-(piperazin-1-yl)quinolin-2(1H)-one bearing thiazoles with antiproliferative activity through VEGFR-2-TK inhibition” (Bioorg Med Chem, 2021)", "key": {"[1]": {"system": "HOP-92", "assay": "Cytotoxicity against human HOP-92 assessed as growth inhibition at 10 uM by NCI protocol relative to control", "assay_type": "functional", "details": "read-out: GI", "how_it_was_run": "(§1)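 Run by NCI as a single-dose screen at 10 μM across the sixty-cell-line panel, which covers nine human tumour tissue types. The read-out is percent growth inhibition of treated cells relative to untreated cells.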"}, "[2]": {"system": "MDA-MB-435", "assay": "Cytotoxicity against human MDA-MB-435 assessed as growth inhibition at 10 uM by NCI protocol relative to control", "assay_type": "functional, cell-based", "how_it_was_run": "as §1"}, "[3]": {"system": "T47D", "assay": "Cytotoxicity against human T47D cells assessed as reduction in cell viability after 3 hrs by MTT assay"}, "[4]": {"system": "CCRF-CEM", "assay": "Cytotoxicity against human CCRF-CEM assessed as growth inhibition at 10 uM by NCI protocol relative to control", "assay_type": "functional", "details": "read-out: GI", "how_it_was_run": "as §1"}, "[5]": {"system": "HL-60", "assay": "Cytotoxicity against human HL60 assessed as growth inhibition at 10 uM by NCI protocol relative to control", "assay_type": "functional", "details": "read-out: GI", "how_it_was_run": "as §1"}, "[6]": {"system": "K562", "assay": "Cytotoxicity against human K-562 assessed as growth inhibition at 10 uM by NCI protocol relative to control", "assay_type": "functional", "details": "read-out: GI", "how_it_was_run": "as §1"}, "[7]": {"system": "MOLT-4", "assay": "Cytotoxicity against human MOLT-4 assessed as growth inhibition at 10 uM by NCI protocol relative to control", "assay_type": "functional", "details": "read-out: GI", "how_it_was_run": "as §1"}, "[8]": {"system": "RPMI-8226", "assay": "Cytotoxicity against human RPMI-8226 assessed as growth inhibition at 10 uM by NCI protocol relative to control", "assay_type": "functional", "how_it_was_run": "as §1"}, "[9]": {"system": "A549", "assay": "Cytotoxicity against human A549 assessed as growth inhibition at 10 uM by NCI protocol relative to control", "assay_type": "functional", "details": "read-out: GI", "how_it_was_run": "as §1"}, "[10]": {"system": "EKVX", "assay": "Cytotoxicity against human EKVX assessed as growth inhibition at 10 uM by NCI protocol relative to control", "assay_type": "functional", "details": "read-out: GI", "how_it_was_run": "as §1"}, "[11]": {"system": "NCI-H226", "assay": "Cytotoxicity against human NCI-H226 assessed as growth inhibition at 10 uM by NCI protocol relative to control", "assay_type": "functional", "details": "read-out: GI", "how_it_was_run": "as §1"}, "[12]": {"system": "NCI-H23", "assay": "Cytotoxicity against human NCI-H23 assessed as growth inhibition at 10 uM by NCI protocol relative to control", "assay_type": "functional", "details": "read-out: GI", "how_it_was_run": "as §1"}, "[13]": {"system": "NCI-H460", "assay": "Cytotoxicity against human NCI-H460 assessed as growth inhibition at 10 uM by NCI protocol relative to control", "assay_type": "functional", "details": "read-out: GI", "how_it_was_run": "as §1"}, "[14]": {"system": "NCI-H522", "assay": "Cytotoxicity against human NCI-H522 assessed as growth inhibition at 10 uM by NCI protocol relative to control", "assay_type": "functional", "details": "read-out: GI", "how_it_was_run": "as §1"}, "[15]": {"system": "HCT-116", "assay": "Cytotoxicity against human HCT-116 assessed as growth inhibition at 10 uM by NCI protocol relative to control", "assay_type": "functional", "details": "read-out: GI", "how_it_was_run": "as §1"}, "[16]": {"system": "HCT-15", "assay": "Cytotoxicity against human HCT-15 assessed as growth inhibition at 10 uM by NCI protocol relative to control", "assay_type": "functional", "details": "read-out: GI", "how_it_was_run": "as §1"}, "[17]": {"system": "SF-268", "assay": "Cytotoxicity against human SF-268 assessed as growth inhibition at 10 uM by NCI protocol relative to control", "assay_type": "functional", "details": "read-out: GI", "how_it_was_run": "as §1"}, "[18]": {"system": "SF-295", "assay": "Cytotoxicity against human SF-295 assessed as growth inhibition at 10 uM by NCI protocol relative to control", "assay_type": "functional", "details": "read-out: GI", "how_it_was_run": "as §1"}, "[19]": {"system": "SNB-19", "assay": "Cytotoxicity against human SNB-19 assessed as growth inhibition at 10 uM by NCI protocol relative to control", "assay_type": "functional", "details": "read-out: GI", "how_it_was_run": "(§2)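 Run by the NCI under its standard protocol: one dose of 10 μM against a sixty-line panel from nine human tumour tissues. Result given as percent growth inhibition of treated cells relative to untreated cells.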"}, "[20]": {"system": "LOX IMVI", "assay": "Cytotoxicity against human LOX IMVI assessed as growth inhibition at 10 uM by NCI protocol relative to control", "assay_type": "functional", "details": "read-out: GI", "how_it_was_run": "as §1"}, "[21]": {"system": "SK-MEL-5", "assay": "Cytotoxicity against human SK-MEL-5 assessed as growth inhibition at 10 uM by NCI protocol relative to control", "assay_type": "functional", "details": "read-out: GI", "how_it_was_run": "as §1"}, "[22]": {"system": "UACC-62", "assay": "Cytotoxicity against human UACC-62 assessed as growth inhibition at 10 uM by NCI protocol relative to control", "assay_type": "functional", "details": "read-out: GI", "how_it_was_run": "as §2"}, "[23]": {"system": "IGROV-1", "assay": "Cytotoxicity against human IGROVI assessed as growth inhibition at 10 uM by NCI protocol relative to control", "assay_type": "functional", "details": "read-out: GI", "how_it_was_run": "as §1"}, "[24]": {"system": "A498", "assay": "Cytotoxicity against human A498 assessed as growth inhibition at 10 uM by NCI protocol relative to control", "assay_type": "functional", "details": "read-out: GI", "how_it_was_run": "as §1"}, "[25]": {"system": "ACHN", "assay": "Cytotoxicity against human ACHN assessed as growth inhibition at 10 uM by NCI protocol relative to control", "assay_type": "functional", "details": "read-out: GI", "how_it_was_run": "as §1"}, "[26]": {"system": "RXF 393", "assay": "Cytotoxicity against human RXF 393 assessed as growth inhibition at 10 uM by NCI protocol relative to control", "assay_type": "functional", "details": "read-out: GI", "how_it_was_run": "as §1"}, "[27]": {"system": "SN12C", "assay": "Cytotoxicity against human SN12C assessed as growth inhibition at 10 uM by NCI protocol relative to control", "assay_type": "functional", "details": "read-out: GI", "how_it_was_run": "as §2"}, "[28]": {"system": "UO-31", "assay": "Cytotoxicity against human UO31 assessed as growth inhibition at 10 uM by NCI protocol relative to control", "assay_type": "functional", "details": "read-out: GI", "how_it_was_run": "as §2"}, "[29]": {"system": "PC-3", "assay": "Cytotoxicity against human PC3 assessed as growth inhibition at 10 uM by NCI protocol relative to control", "assay_type": "functional", "details": "read-out: GI", "how_it_was_run": "as §1"}, "[30]": {"system": "MCF7", "assay": "Cytotoxicity against human MCF7 assessed as growth inhibition at 10 uM by NCI protocol relative to control", "assay_type": "functional", "details": "read-out: GI", "how_it_was_run": "as §1"}, "[31]": {"system": "MDA-MB-231", "assay": "Cytotoxicity against human MDA-MB-231 assessed as growth inhibition at 10 uM by NCI protocol relative to control", "assay_type": "functional", "details": "read-out: GI", "how_it_was_run": "as §1"}, "[32]": {"system": "BT-549", "assay": "Cytotoxicity against human BT-549 assessed as growth inhibition at 10 uM by NCI protocol relative to control", "assay_type": "functional", "details": "read-out: GI", "how_it_was_run": "as §1"}, "[33]": {"system": "T47D", "assay": "Cytotoxicity against human T-47D assessed as growth inhibition at 10 uM by NCI protocol relative to control", "assay_type": "functional", "details": "read-out: GI", "how_it_was_run": "as §2"}, "[34]": {"system": "MDA-MB-468", "assay": "Cytotoxicity against human MDA-MB-468 assessed as growth inhibition at 10 uM by NCI protocol relative to control", "assay_type": "functional", "details": "read-out: GI", "how_it_was_run": "as §1"}}, "note": "Activity calls are given as the source filed them. The calls are words filed in the database; no cut-off is given here.", "data": [{"smiles": "O=c1cc(N2CCNCC2)c2ccccc2n1-c1ccccc1", "values": [{"measurement": "inhibition of growth at 10 µM", "setting": "[1]", "result": 17, "unit": "%"}, {"measurement": "growth inhibition (GI)", "setting": "[2]", "result": "inactive"}, {"measurement": "IC50", "setting": "[3]", "result": 92.1, "unit": "µM"}]}, {"smiles": "Cc1ccc(-c2csc(NC(=O)CN3CCN(c4cc(=O)n(-c5ccccc5)c5ccccc45)CC3)n2)cc1", "values": [{"measurement": "inhibition of growth at 10 µM", "setting": "[4]", "result": 14.8, "unit": "%"}, {"measurement": "inhibition of growth at 10 µM", "setting": "[5]", "result": 19.9, "unit": "%"}, {"measurement": "inhibition of growth at 10 µM", "setting": "[6]", "result": 49.3, "unit": "%"}, {"measurement": "inhibition of growth at 10 µM", "setting": "[7]", "result": 32.2, "unit": "%"}, {"measurement": "growth inhibition (GI)", "setting": "[8]", "result": "inactive"}, {"measurement": "inhibition of growth at 10 µM", "setting": "[9]", "result": 12, "unit": "%"}, {"measurement": "inhibition of growth at 10 µM", "setting": "[10]", "result": 26.5, "unit": "%"}, {"measurement": "inhibition of growth at 10 µM", "setting": "[1]", "result": 13.8, "unit": "%"}, {"measurement": "inhibition of growth at 10 µM", "setting": "[11]", "result": 17.3, "unit": "%"}, {"measurement": "inhibition of growth at 10 µM", "setting": "[12]", "result": 29.7, "unit": "%"}, {"measurement": "inhibition of growth at 10 µM", "setting": "[13]", "result": 11.1, "unit": "%"}, {"measurement": "inhibition of growth at 10 µM", "setting": "[14]", "result": 22.9, "unit": "%"}, {"measurement": "inhibition of growth at 10 µM", "setting": "[15]", "result": 20.2, "unit": "%"}, {"measurement": "inhibition of growth at 10 µM", "setting": "[16]", "result": 26, "unit": "%"}, {"measurement": "inhibition of growth at 10 µM", "setting": "[17]", "result": 13.4, "unit": "%"}, {"measurement": "inhibition of growth at 10 µM", "setting": "[18]", "result": 14.4, "unit": "%"}, {"measurement": "inhibition of growth at 10 µM", "setting": "[19]", "result": 21.8, "unit": "%"}, {"measurement": "inhibition of growth at 10 µM", "setting": "[20]", "result": 12.2, "unit": "%"}, {"measurement": "growth inhibition (GI)", "setting": "[2]", "result": "inactive"}, {"measurement": "inhibition of growth at 10 µM", "setting": "[21]", "result": 13.5, "unit": "%"}, {"measurement": "inhibition of growth at 10 µM", "setting": "[22]", "result": 20.1, "unit": "%"}, {"measurement": "inhibition of growth at 10 µM", "setting": "[23]", "result": 20.2, "unit": "%"}, {"measurement": "inhibition of growth at 10 µM", "setting": "[24]", "result": 18.6, "unit": "%"}, {"measurement": "inhibition of growth at 10 µM", "setting": "[25]", "result": 15.1, "unit": "%"}, {"measurement": "inhibition of growth at 10 µM", "setting": "[26]", "result": 13.2, "unit": "%"}, {"measurement": "inhibition of growth at 10 µM", "setting": "[27]", "result": 13.1, "unit": "%"}, {"measurement": "inhibition of growth at 10 µM", "setting": "[28]", "result": 27, "unit": "%"}, {"measurement": "inhibition of growth at 10 µM", "setting": "[29]", "result": 23.1, "unit": "%"}, {"measurement": "inhibition of growth at 10 µM", "setting": "[30]", "result": 13.5, "unit": "%"}, {"measurement": "inhibition of growth at 10 µM", "setting": "[31]", "result": 17.4, "unit": "%"}, {"measurement": "inhibition of growth at 10 µM", "setting": "[32]", "result": 14.4, "unit": "%"}, {"measurement": "inhibition of growth at 10 µM", "setting": "[33]", "result": 40.9, "unit": "%"}, {"measurement": "inhibition of growth at 10 µM", "setting": "[34]", "result": 30.2, "unit": "%"}, {"measurement": "IC50", "setting": "[3]", "result": 16.5, "unit": "µM"}]}]}
